# In the library only some 4.6% were active in any assay of this set; here they are far more common.
# OX1R antag-1: blocks the human orexin 1 receptor | CHO/OX1R cells, Fluo-8 calcium fluorescence, orexin A | inhibition, % at 5 µM | actives 0.43% (n = 330,000);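 active = inhibition above its plate's threshold, mean inhibition of all tested compounds on the plate plus 3 SD, cut at about 37% in these data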;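 also: 0% = orexin A challenge wells and 100% = SB-334867-A antagonist wells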
# Target sequence (O43613 whole entry, looked up): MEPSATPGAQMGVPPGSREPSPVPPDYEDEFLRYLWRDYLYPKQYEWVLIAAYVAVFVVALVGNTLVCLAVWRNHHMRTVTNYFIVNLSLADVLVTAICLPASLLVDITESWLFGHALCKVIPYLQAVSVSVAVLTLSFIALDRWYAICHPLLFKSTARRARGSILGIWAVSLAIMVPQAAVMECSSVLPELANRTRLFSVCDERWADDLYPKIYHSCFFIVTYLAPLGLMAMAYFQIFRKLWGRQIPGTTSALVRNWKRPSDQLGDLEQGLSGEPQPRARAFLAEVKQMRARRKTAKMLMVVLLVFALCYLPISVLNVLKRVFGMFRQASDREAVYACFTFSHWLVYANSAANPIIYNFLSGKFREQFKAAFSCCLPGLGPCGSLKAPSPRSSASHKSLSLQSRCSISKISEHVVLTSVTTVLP
# GPR7 antagonist: antagonists of human GPR7 (neuropeptides B/W receptor 1); AID 1861; actives 1.1% (n = 290,000); P48145; GPR7-expressing cells, fluorescence antagonist assay; inhibition, % at 4.4 µM; in the data active = inhibition above about 16%, passing the limit was not always enough;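 also: cells stimulated with the agonist NPW; 0% = agonist with vehicle and 100% = vehicle without agonist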
# CHO parental Ca: signal in parental CHO cells, OX1R antagonist counter-screen; inhibition, % at 5.6 µM; actives 0.63% (n = 330,000); AID 463079; parental CHO-K1, ATP-induced calcium, Fluo-8 fluorescence;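 active = inhibition above that plate's mean sample inhibition plus 3 SD, cut at about 26% in these data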;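 also: 0% = ATP-challenged DMSO wells and 100% = DMSO wells without ATP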
#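 Measured by: calcium-sensitive Fluo-8 fluorescence / Test system: CHO parental line / Controls: ATP-challenged DMSO wells low, unchallenged DMSO wells high / Measure: % inhibition / Compound: single nominal dose of 5.6 µM per compound / Replicates: single well per compound, no replicates / Reagent: ATP as calcium-mobilizing challenge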
# OX1R antag-2: blocks the human orexin 1 receptor; O43613; inhibition, % at 6.6 µM; AID 485270; OX1R-expressing cells, FRET antagonist read-out; actives 1.8% (n = 330,000); in the data active = inhibition mostly above about 38%, no sharp cut-off; inactive = mostly below about 40%;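 also: 0% = agonist challenge alone and 100% = reference antagonist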
# TAAR1 ag: agonists of human TAAR1 | Q96RJ0 | CHO RD-HGA16 TAAR1, Fluo-8 calcium fluorescence; vehicle wells 0%, saturating PEA agonist 100% | activation, % at 3 µM | actives 0.99% (n = 360,000) | AID 624467;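 active = activation above the mean activation of all test compounds in the run plus 3 SD, cut at about 38% in these data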
#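 test system = CHO RD-HGA16 cells carrying human TAAR1 plus Gα16 | schedule = 17-24 h seeding, 75 min 37 °C dye, 30 min RT | compound dosing = 3 µM single concentration | control set = DMSO and PEA EC100 | replicates = n 1 | signal = Fluo-8 fluorescence, 5 s baseline then 140 s kinetic read | measure = percent activation vs PEA EC100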
# TAAR1 antag: human TAAR1 antagonism; inhibition, % at 3 µM; actives 1.5% (n = 360,000); CHO RD-HGA16 TAAR1, Fluo-8 calcium fluorescence, antagonist; AID 624466;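 active = inhibition above a per-plate cutoff, the mean inhibition of test compounds on that plate plus 3 SD, cut at about 49% in these data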;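 also: 0% = DMSO plus EC80 beta-PEA response and 100% = DMSO alone without agonist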
#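 Material: CHO RD-HGA16 cells bearing hTAAR1; compound dosing: one-point dosing, 3 µM nominal final; schedule: dye loading 75 min at 37 °C, then 30 min room temperature; measured by: calcium fluorescence with Fluo-8; control set: vehicle and agonist controls; replication: n of 1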
# The depositor's hits bear a star; . = no result shown.
SMILES,OX1R antag-1,GPR7 antagonist,CHO parental Ca,OX1R antag-2,TAAR1 ag,TAAR1 antag
Cc1ccsc1C(=O)Nc1ccc(OCc2ccccc2)cc1,-8,7,15,41,17,54*
COC(=O)C1=C(C)N(CC(C)C)C(=S)NC1c1cccc(Br)c1 (stereo not given),.,.,.,.,3,49
COC(=O)[C@H](CC(C)C)NS(=O)(=O)c1ccc(F)cc1Br,.,.,.,.,0,-11
CC(=NNc1nc2ccccc2s1)c1ccncn1,.,.,.,.,34,64*
Cn1nnnc1SCC(=O)Nc1ccccc1-c1ccccc1,-15,16*,-11,10,6,-9
Clc1cccc(Cl)c1/C=N\Nc1nccs1,-26,-6,-6,21,5,-5
COC(=O)C1=C(C)N(C)C(=NCc2ccccc2)NC1c1cccc(Cl)c1 (stereo not given),.,.,.,.,6,33
Cc1ccc(Oc2cccc3c2S(=O)(=O)N([C@H](C)c2ccccc2)C[C@@H](COCc2ccccc2)O3)cc1,.,.,.,.,4,-4
Cc1ccc(NC(=S)NCc2ccc(S(N)(=O)=O)cc2)cc1Cl,1,20*,5,2,16,23
CCOc1cccc(/C=N/NC(=S)Nc2ccccc2[N+](=O)[O-])c1O,-20,-7,-16,34,5,14
CCNc1ccc(S(=O)(=O)N2CCOCC2)cc1NCC(=O)Nc1cccc(Br)c1,.,.,.,.,13,53*
CCc1ccc2[nH]c(=O)c(CN(Cc3ccco3)S(=O)(=O)c3ccc4c(c3)OCCO4)cc2c1,-26,-11,-9,4,6,13
CC(C)C[C@H]1CN=C(N(C)C)N1CCc1cccc(F)c1,-29,.,-4,0,14,8
Cc1ccc2c(Cl)cc(Cl)c(OCC(=O)Nc3ccc(C)c(S(=O)(=O)N(C)C)c3)c2n1,-41,2,-22,17,.,.
COc1ccc(S(=O)(=O)n2[nH]c(=O)c(CCO)c2C)c([N+](=O)[O-])c1,-6,-11,-1,12,2,24
CCCCCc1c(CC)ncn1CCc1ccccc1OC,.,.,.,.,48*,53*
C[C@H](CO)N1C[C@H](C)[C@@H](CN(C)C(=O)CCC(F)(F)F)OCc2cn(nn2)CCCC1=O,.,.,.,.,4,-15
Cc1noc(C)c1CN1C(=O)c2ccc([N+](=O)[O-])cc2C1=O,-15,-6,-5,53*,-1,7
CCCCC[C@H](C)N1C[C@@H](COCc2ccccc2)Oc2cc(N3CCC[C@H]3C(N)=O)ccc2S1(=O)=O,.,.,.,.,39*,-32
O=C1C=C(N2CCOCC2)c2ccccc2C1=O,-13,-9,-3,64*,5,13
COc1cc(F)ccc1Oc1cccc2c1S(=O)(=O)N([C@H](C)c1ccccc1)C[C@@H](COCc1ccccc1)O2,.,.,.,.,4,-15
Cc1ccc(Nc2nc(N)nc(CSC(=S)N3CCOCC3)n2)cc1,-22,-6,-16,17,1,-14
O=C(Cc1ccccc1)Nc1nc(-c2ccc(F)c(F)c2)cs1,5,2,-7,15,5,56*
COc1ccc(-c2nn(-c3ccccc3)cc2C=O)cc1[N+](=O)[O-],8,-2,12,29,6,49*
COc1cccc(NC(=O)CCC(=O)Nc2cccc(OC)c2)c1,-8,-6,6,15,1,14
SMILES,OX1R antag-1,GPR7 antagonist,CHO parental Ca,OX1R antag-2,TAAR1 ag,TAAR1 antag
COc1ccc(/C=N/NC(=O)Cc2n[nH]c(=O)[nH]c2=O)cc1,-6,-7,-5,18,8,-13
COc1ccc(NC(=O)Nc2cccc3c2O[C@H](CN(C)C(=O)Nc2ccc(OC)cc2)[C@@H](C)CN([C@H](C)CO)C3=O)cc1,-12,.,-6,9,17,56*
CNc1cc(CSC)nc(SCc2ccc(Cl)c(Cl)c2)n1,55*,-4,-17,49*,2,13
COc1cc2c(cc1OC)C(c1ccccc1)N(C(=O)C(C)(C)C)CC2 (stereo not given),.,-4,.,.,1,10
CCCCn1c(N)c(N(CCOC)C(=O)c2ccc(NC3CC3)c([N+](=O)[O-])c2)c(=O)[nH]c1=O,-18,.,-33,47*,0,-12
N#C/C(=C(/O)CCl)c1nc(-c2ccccc2)cs1,-12,19*,-22,20,3,-6
Cc1cc2c(NCCc3ccccc3)ncnc2s1,49*,18,64*,54*,4,19
Cc1nc2ccc(NS(=O)(=O)c3ccc(C)c(C)c3)cc2s1,32,13,55*,37,19,12
N=c1c(C(=O)NCCN2CCOCC2)cc2c(=O)n3ccccc3nc2n1CCc1ccccc1,1,24,-7,62*,16,-13
O=C(CSc1ccccc1)Nc1ccc(Cl)c(S(=O)(=O)N2CCOCC2)c1,12,.,-10,40*,7,13
CCOC(=O)CNC(=S)n1ncnc1N,-3,16*,3,26,8,-11
COc1ccc(NC(=O)CN(C)C(=O)c2cc(-c3ccncc3)nc3ccccc23)cc1,-14,-18,-8,11,19,52*
O=C1C=C(OCCCl)CC(c2cccc(Cl)c2)O1 (stereo not given),.,.,.,.,2,1
COc1ccc(Cl)cc1C(=O)NNC(=S)NC(=O)c1cc(-c2ccc(Cl)cc2)nc2ccccc12,-5,-3,-2,18,37*,16
O=C(NCCc1ccccc1)c1noc2c1CCc1ccccc1-2,-24,-7,-18,29,31,67*
O=C(Nc1ccc(OCc2ccccc2)cc1)c1ccccc1,-14,-13,-4,21,1,-3
CCOc1cc(OCC)cc(C(=O)N2CCC[C@H]2C(=O)N2CCC[C@H]2C(=O)N[C@H](C)c2ccccc2)c1,.,.,.,.,8,-9
C=CCN1C(=Nc2cccnc2)SCC1(O)c1ccc(C)cc1 (stereo not given),19,24,37*,29,.,.
CN1CCCCC(NC(=O)C2CCCCC2)C1=O (stereo not given),.,.,.,.,2,-26
CCOC(=O)C1(Cc2ccc(OC)cc2)CCN(S(C)(=O)=O)CC1,-16,-2,-7,16,6,-12
COc1ccc(CN(C)S(=O)(=O)c2nnc(NC(=O)c3ccccc3)s2)cc1OC,-8,-15,-9,22,3,-39
COCCCN1C(=O)c2ccc(C(=O)OCC(=O)N3CCN(c4ccccc4)CC3)cc2C1=O,2,.,-3,46*,3,-30
CC(=O)Nc1cccc(NC(=O)c2cc(-c3ccccn3)nc3ccc(Cl)cc23)c1,-17,-8,-18,11,9,65*
COc1ccccc1NC(=S)N(CCN1CCCCCC1)Cc1cccs1,-34,-6,-18,-5,4,-18

# Screens from PubChem.
